The record followed here is ChEMBL document CHEMBL2062418, “C3-heteroaroyl cannabinoids as photolabeling ligands for the CB2 cannabinoid receptor” (Bioorg Med Chem Lett, 2012).

SMILES strings stand for the structures.

One assay concerns the target Cannabinoid receptor 1 (Rattus norvegicus, UniProt P20272). Nature of the assay: Displacement of [3H]CP-55,940 from rat brain CB1 receptor. The method, boiled down:
(§1)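 Competition binding with [3H]CP-55,940 on rat brain membranes (CB1) or on membranes from HEK293 cells expressing mouse or human CB2. Screened first at two points in triplicate. Where that screen gave Ki below 1000 nM, Ki was taken from one 8-point experiment run in triplicate.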
(In general: Displacement assays read how much labelled ligand stays bound in the presence of the test substance.)

Assay [1] concerns the target Cannabinoid receptor 2 (Mus musculus, UniProt P47936). Nature of the assay: Displacement of [3H]CP-55,940 from mouse CB2 receptor expressed in HEK293 cells. It counts as cell-based. The gist of the method:
as §1

The target of assay [2] is Cannabinoid receptor 2 (Homo sapiens, UniProt P34972). In words: Displacement of [3H]CP-55,940 from human CB2 receptor expressed in HEK293 cells. In kind it is cell-based. The gist of the method: as §1
Chain of Cannabinoid receptor 2 (Homo sapiens, UniProt P34972) (P34972 whole entry): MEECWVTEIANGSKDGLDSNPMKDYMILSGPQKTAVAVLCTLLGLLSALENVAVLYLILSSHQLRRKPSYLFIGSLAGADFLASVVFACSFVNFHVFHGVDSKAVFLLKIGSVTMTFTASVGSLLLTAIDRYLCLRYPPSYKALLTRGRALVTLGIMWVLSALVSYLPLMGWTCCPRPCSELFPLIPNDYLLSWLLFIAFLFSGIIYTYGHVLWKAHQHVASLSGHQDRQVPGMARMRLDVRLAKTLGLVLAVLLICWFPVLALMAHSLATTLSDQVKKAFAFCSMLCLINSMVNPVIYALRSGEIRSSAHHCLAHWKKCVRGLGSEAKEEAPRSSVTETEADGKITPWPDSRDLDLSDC
In assay [3] the target is Cannabinoid receptor 2 (Mus musculus) (UniProt P47936). As to conditions: HEK293, 342 nM.
Chain of Cannabinoid receptor 2 (Mus musculus) (P47936 whole entry): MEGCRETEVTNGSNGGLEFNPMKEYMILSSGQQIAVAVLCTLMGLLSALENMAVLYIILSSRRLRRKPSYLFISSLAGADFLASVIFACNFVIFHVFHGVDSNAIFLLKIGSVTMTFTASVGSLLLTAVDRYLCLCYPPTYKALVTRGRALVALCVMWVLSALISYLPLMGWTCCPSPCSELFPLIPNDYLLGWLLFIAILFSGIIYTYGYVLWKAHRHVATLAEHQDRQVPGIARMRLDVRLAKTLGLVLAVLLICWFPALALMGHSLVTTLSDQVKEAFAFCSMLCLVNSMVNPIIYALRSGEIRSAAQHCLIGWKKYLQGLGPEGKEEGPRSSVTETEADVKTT
A short description of assay [4]: Selectivity ratio of Ki for rat CB1 receptor to Ki for mouse CB2 receptor.

Chain of Cannabinoid receptor 2 (Mus musculus, UniProt P47936) (P47936 whole entry): as above
Chain of Cannabinoid receptor 1 (P20272 whole entry): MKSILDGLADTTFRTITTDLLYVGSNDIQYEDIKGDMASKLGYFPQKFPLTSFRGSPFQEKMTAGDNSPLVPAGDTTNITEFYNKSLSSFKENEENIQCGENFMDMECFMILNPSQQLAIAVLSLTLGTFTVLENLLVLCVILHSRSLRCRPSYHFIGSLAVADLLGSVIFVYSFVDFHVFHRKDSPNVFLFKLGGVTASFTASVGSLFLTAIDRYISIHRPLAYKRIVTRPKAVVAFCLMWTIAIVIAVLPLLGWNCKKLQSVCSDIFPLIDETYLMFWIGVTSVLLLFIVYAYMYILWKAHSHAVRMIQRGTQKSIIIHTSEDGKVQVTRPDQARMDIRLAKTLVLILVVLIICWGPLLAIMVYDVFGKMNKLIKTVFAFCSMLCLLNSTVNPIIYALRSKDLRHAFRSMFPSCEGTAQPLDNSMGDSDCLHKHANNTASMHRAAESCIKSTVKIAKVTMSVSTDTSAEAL

By Ki is commonly meant a measure of affinity in units of concentration, obtained from inhibition or displacement. Consider `CC1(C)Oc2cc(C(=O)c3cccs3)cc(O)c2[C@@H]2C[C@H](O)CC[C@H]21`, for which the inhibition constant Ki on Cannabinoid receptor 1 and on Cannabinoid receptor 2 [1] was greater than 1 µM each time.
Consider `CC1(C)Oc2cc(C(=O)c3cncs3)cc(O)c2[C@@H]2C[C@H](O)CC[C@H]21`, for which the Ki on Cannabinoid receptor 1 and at Cannabinoid receptor 2 [1] was greater than 1 µM each time.
Turning to `CC1(C)Oc2cc(C(=O)c3ccco3)cc(O)c2[C@@H]2C[C@H](O)CC[C@H]21`, the inhibition constant (Ki) at Cannabinoid receptor 1 and at Cannabinoid receptor 2 [1] was greater than 1 µM in each case.
Consider `CC1(C)Oc2cc(C(=O)c3ccccn3)cc(O)c2[C@@H]2C[C@H](O)CC[C@H]21`, for which the Ki on Cannabinoid receptor 2 [2], at Cannabinoid receptor 1 and on Cannabinoid receptor 2 [1] was greater than 1 µM in each case.
`CC1(C)Oc2cc(C(=O)c3csc4ccccc34)cc(O)c2[C@@H]2C[C@H](O)CC[C@H]21`: the Ki came out at 0.125 µM on Cannabinoid receptor 2 [2], 1.25 µM on Cannabinoid receptor 1 and 0.0342 µM on Cannabinoid receptor 2 [1]. The Bmax in assay [3] is 67%. In assay [4], the Ratio Ki was 37.
Consider `CC1(C)Oc2cc(C(=O)c3cccc(C(F)(F)F)c3)cc(O)c2[C@@H]2C[C@H](O)CC[C@H]21`, for which the Ki worked out at 0.0373 µM on Cannabinoid receptor 2 [2], 0.0617 µM at Cannabinoid receptor 1 and 0.0458 µM at Cannabinoid receptor 2 [1].
The matching figures for `Cn1cc(C(=O)c2cc(O)c3c(c2)OC(C)(C)[C@@H]2CC[C@@H](O)C[C@@H]32)c2ccccc21`: 3.01 µM, 3.27 µM and 0.406 µM.
Consider `CC1(C)Oc2cc(C(=O)c3cccnc3)cc(O)c2[C@@H]2C[C@H](O)CC[C@H]21`, for which the Ki at Cannabinoid receptor 2 [2], at Cannabinoid receptor 1 and on Cannabinoid receptor 2 [1] was greater than 1 µM throughout.
For `CC1(C)Oc2cc(C(=O)c3c[nH]c4ccccc34)cc(O)c2[C@@H]2C[C@H](O)CC[C@H]21`, the inhibition constant (Ki) is 0.159 µM at Cannabinoid receptor 2 [2], 1.05 µM at Cannabinoid receptor 1 and 0.0604 µM at Cannabinoid receptor 2 [1]. Moreover, the Ratio Ki in assay [4] was found to be 17.
With `CC1(C)Oc2cc(C(=O)c3ccoc3)cc(O)c2[C@@H]2C[C@H](O)CC[C@H]21`, the Ki on Cannabinoid receptor 1 and on Cannabinoid receptor 2 [1] was greater than 1 µM each time.
For the compound `CC1(C)Oc2cc(C(=O)c3ccccc3)cc(O)c2[C@@H]2C[C@H](O)CC[C@H]21`, the Ki on Cannabinoid receptor 2 [2] turned out to be 0.587 µM; at Cannabinoid receptor 1, 0.968 µM; at Cannabinoid receptor 2 [1] it was 0.247 µM.
Regarding `CC1(C)Oc2cc(C(=O)c3ccncc3)cc(O)c2[C@@H]2C[C@H](O)CC[C@H]21`, the Ki at Cannabinoid receptor 2 [2], on Cannabinoid receptor 1 and at Cannabinoid receptor 2 [1] was greater than 1 µM each time.
Regarding `CC1(C)Oc2cc(C(=O)c3cccc(F)c3)cc(O)c2[C@@H]2C[C@H](O)CC[C@H]21`, the Ki at Cannabinoid receptor 1 worked out at 0.46 µM; at Cannabinoid receptor 2 [1], 0.37 µM.
Turning to `CC1(C)Oc2cc(C(=O)c3ccsc3)cc(O)c2[C@@H]2C[C@H](O)CC[C@H]21`, the inhibition constant (Ki) came out at 1.55 µM at Cannabinoid receptor 2 [2], 1.04 µM at Cannabinoid receptor 1 and 0.525 µM on Cannabinoid receptor 2 [1].
The matching figures for `CC1(C)Oc2cc(C(=O)c3cc4ccccc4o3)cc(O)c2[C@@H]2C[C@H](O)CC[C@H]21`: 0.209 µM, 1.36 µM and 0.163 µM.
The matching figures for `CC1(C)Oc2cc(C(=O)c3cc4ccccc4s3)cc(O)c2[C@@H]2C[C@H](O)CC[C@H]21`: 0.113 µM, 0.157 µM and 0.152 µM.
Consider `CC1(C)Oc2cc(C(=O)c3ccncc3F)cc(O)c2[C@@H]2C[C@H](O)CC[C@H]21`, for which the Ki on Cannabinoid receptor 1 and on Cannabinoid receptor 2 [1] was greater than 1 µM in each case.
Take `CC1(C)Oc2cc(C(=O)c3coc4ccccc34)cc(O)c2[C@@H]2C[C@H](O)CC[C@H]21`: the Ki amounted to 0.118 µM at Cannabinoid receptor 2 [2], 2.88 µM on Cannabinoid receptor 1 and 0.169 µM at Cannabinoid receptor 2 [1]. Further, the Ratio Ki in assay [4] turned out to be 17.
With `CC1(C)Oc2cc(C(=O)c3cscn3)cc(O)c2[C@@H]2C[C@H](O)CC[C@H]21`, the Ki on Cannabinoid receptor 2 [2], on Cannabinoid receptor 1 and at Cannabinoid receptor 2 [1] was greater than 1 µM in each case.
